{
  "source": "paper PMC3076219",
  "about": "(European journal of immunology, 2009)",
  "key": {"[1]": {"test_system": "neutrophils", "test": "Calcium mobilization of neutrophils", "type": "cell-based, human"}, "[2]": {"test_system": "neutrophils", "details": "cited from earlier work"}, "[3]": {"test_system": "neutrophils", "details": "ref [27]; cited from earlier work"}, "[4]": {"test_system": "neutrophils", "test": "Neutrophil migration, 24-well Transwell", "type": "cell-based, human", "details": "Fig. 6H", "in_short": "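CFSE-labelled human neutrophils (5 µM, 5 min RT) at 5×10^6/mL in phenol-red-free RPMI 1640 with 1% FBS went in the Transwell upper chamber (3-µm pores). The lower chamber held test peptide (1 or 5 µM) or medium. Some cells were first preincubated 20 min with 10 µM CXCR2 antagonist. After 1 h at 37 °C, migrated cells were read at 495 nm against a standard curve. Quadruplicate; unpaired t-test.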"}, "[5]": {"test_system": "monocytes", "test": "Migration of monocytes, 24-well Transwell", "type": "cell-based, human", "details": "LL-37 5 µM, Fig. 7F", "in_short": "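CFSE-labelled monocytes or THP-1 cells (5 µM, 5 min RT) at 2×10^6/mL in phenol-red-free RPMI 1640 with 1% FBS went in the Transwell upper chamber (3-µm pores). Stimuli in the lower chamber included CXCL1 50 nM, WKYMVm 5 µM and ATP/BzATP 50 µM. Cells were used with or without 20 min preincubation with 10 µM CXCR2 antagonist. Incubation at 37 °C lasted 90 min for monocytes and 2 h for THP-1. Lower-well cells were read at 495 nm against a standard curve, in quadruplicate.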"}, "[6]": {"test_system": "neutrophils", "details": "ref [66]; cited from earlier work"}, "[7]": {"test_system": "CXCR1", "details": "indirect, inside-out signaling; ref [16]; cited from earlier work"}, "[8]": {"test_system": "CXCR2", "details": "indirect, inside-out signaling; ref [16]; cited from earlier work"}, "[9]": {"test_system": "CXCR1", "test": "CXCR1 surface expression on neutrophils, flow cytometry", "type": "cell-based, human", "details": "WKYMVm 1 µM, 10 µM, 100 µM; 3h; Fig. 2B", "in_short": "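Human blood neutrophils were isolated by dextran sedimentation and Ficoll (>95% CD16+) and held at 5×10^6/mL in RPMI 1640 with 1% FBS. They were treated 3h with a dose series (test peptide 1–10 µM; chemokines 1, 5, 10, 50 nM) or with 5 µM for 0.5–3h. Cells were blocked in 10% human serum and stained with anti-CXCR1-APC/anti-CXCR2-FITC or anti-P2X7-FITC, plus anti-CD16. Read-out was flow cytometry GMFI.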"}, "[10]": {"test_system": "THP-1 cells", "test": "Calcium mobilization in THP-1 cells", "type": "cell-based", "details": "Fig. 7C", "in_short": "(§1)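 Peripheral blood monocytes (kit-isolated from PBMC, CD14-checked) or THP-1 cells at 10^7/mL were loaded with 5 µM Indo-1-AM for 7 min at 37 °C, then held 10 min at RT and washed in cold PBS. Cells were run at 2×10^6/mL in KRP (PBS, 1.5 mM CaCl2, 1.5 mM MgSO4). After baseline they got a first stimulus, then a second. Flow cytometry used 351 nm excitation and the 405:485 nm ratio, gating live cells. Three independent experiments.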"}, "[11]": {"test_system": "neutrophils", "test": "Cross-desensitization of calcium mobilization of neutrophils", "type": "cell-based, human", "details": "WKYMVm first"}, "[12]": {"test_system": "CXCR2", "test": "CXCR2 surface expression on neutrophils, flow cytometry", "type": "cell-based, human", "details": "WKYMVm 1 µM, 10 µM, 100 µM; 3h; Fig. 2B"}, "[13]": {"test_system": "monocytes", "test": "Calcium mobilization in monocytes", "type": "cell-based, human", "details": "ATP or WKYMVm first, then LL-37; Fig. 7D", "in_short": "as §1"}, "[14]": {"test_system": "FPR2", "test": "FPR2 surface expression on monocytes", "type": "cell-based, human", "details": "Supporting information Fig. 2"}, "[15]": {"test_system": "CXCR2", "test": "CXCR2 surface expression on monocytes", "type": "cell-based, human", "details": "Supporting information Fig. 2"}},
  "note": "Entries after “also recorded” stand apart in the source; their conditions may differ.",
  "data": [
    {"compound": "O=C(Nc1ccc([N+](=O)[O-])cc1O)Nc1ccccc1Br", "note": "[SB225002]", "values": [
      {"measurement": "reduction of [Ca2+]i for LL-37", "setting": "[1]; SB225002 10 µM, then 180 s later LL-37 5 µM, Fig. 6A", "result": "> 90", "unit": "%"},
      {"measurement": "inhibition of calcium mobilization for ATP", "setting": "[1]; SB225002 10 µM, ATP 5 µM, Fig. 6F", "result": "not for fMLF (Fig. 6E), ATP"},
      {"measurement": "inhibition of calcium mobilization for CXCL1", "setting": "[1]; SB225002 10 µM, CXCL1 10 nM, Fig. 6C", "result": "complete inhibition"},
      {"measurement": "inhibition of calcium mobilization for CXCL7", "setting": "[1]; SB225002 10 µM, CXCL7 10 nM, Fig. 6B", "result": "complete inhibition"},
      {"measurement": "inhibition of CXCL8 stimulation ([Ca2+]i)", "setting": "[1]; SB225002 10 µM, CXCL8 10 nM, Fig. 6D", "result": "about 50%"},
      {"measurement": "inhibition of calcium mobilization for WKYMVm", "setting": "[1]; SB225002 10 µM, WKYMVm 5 µM, Fig. 6G", "result": "not for fMLF (Fig. 6E), ATP (Fig. 6F) or WKYMVm"},
      {"measurement": "inhibition of calcium mobilization for fMLF", "setting": "[1]; SB225002 10 µM, fMLF 100 nM, Fig. 6E", "result": "not for fMLF"},
      {"measurement": "inhibition of neutrophil migration with CXCL1 or CXCL8", "setting": "[2]; SB225002, ref [27]", "result": "dose dependent inhibition"},
      {"measurement": "inhibition of CXCL1 and CXCL7 stimulated neutrophil migration", "setting": "[2]; ref [27]", "result": "completely inhibited"},
      {"measurement": "inhibition of CXCL8 stimulated neutrophil migration", "setting": "[2]; ref [27]", "result": "partially inhibited"},
      {"measurement": "inhibition of [Ca2+]i of neutrophils treated with CXCL1 or CXCL8", "setting": "[3]", "result": "dose dependent inhibition"},
      {"measurement": "migration of SB225002 treated controls", "setting": "[4]; SB225002 10 µM without LL-37", "result": "did not interfere with cell migration"},
      {"measurement": "inhibition of LL-37-induced neutrophil migration", "setting": "[4]; SB225002 10 µM, 20 min pretreatment, LL-37 5 µM, p<0.05", "result": "completely inhibited; also recorded: completely block"},
      {"measurement": "inhibition of LL-37-stimulated monocyte migration", "setting": "[5]; SB225002 10 µM, 20 min preincubation", "result": "blocked"}
    ]},
    {"compound": "pertussis toxin [PTX]", "values": [
      {"measurement": "block of CXCL8, fMLF, LTB4, CXCL6, and MNCF stimulated neutrophil migration", "setting": "[2]; ref [33], [63], [65]", "result": "able to block"},
      {"measurement": "block of FPR- and CXCR-induced oxidase activity of neutrophils", "setting": "[6]", "result": "able to block"}
    ]},
    {"compound": "TNFα", "values": [
      {"measurement": "CXCR1 down-regulation", "setting": "[7]", "result": "cause down-regulation of CXCR2 and CXCR1"},
      {"measurement": "CXCR2 down-regulation", "setting": "[8]", "result": "cause down-regulation of CXCR2 and CXCR1"}
    ]},
    {"compound": "WKYMVm [reference compound]", "values": [
      {"measurement": "calcium flux response in the absence of extracellular Ca2+", "setting": "[1]; PBS without calcium and magnesium, LL-37 5 µM, WKYMVm 5 µM, ATP 5 µM, Fig. 3C", "result": "capable of generating a calcium flux response"},
      {"measurement": "CXCR1 surface expression", "setting": "[9]", "result": "caused down-regulation of both CXCR2 and CXCR1 expression with similar kinetics"},
      {"measurement": "calcium signal in THP-1 cells", "setting": "[10]", "result": "but not WKYMVm gives a robust calcium signal"},
      {"measurement": "block of LL-37 induced signal by WKYMVm pretreatment", "setting": "[10]; WKYMVm first, then LL-37, THP-1", "result": "does not block the LL-37 induced signal"},
      {"measurement": "cross-desensitization of CXCL1 response by WKYMVm", "setting": "[11]; then CXCL1, Supporting information Fig. 3E-F", "result": "this was the case for CXCL1"},
      {"measurement": "cross-desensitization of LL-37 response by WKYMVm", "setting": "[11]; then LL-37, Supporting information Fig. 3C-D", "result": "able to block LL-37 stimulated calcium mobilization"},
      {"measurement": "CXCR2 surface expression", "setting": "[12]", "result": "caused down-regulation of both CXCR2 and CXCR1 expression with similar kinetics"},
      {"measurement": "cross-block of LL-37 stimulated calcium mobilization in monocytes", "setting": "[13]", "result": "neither ATP nor WKYMVm cross-block LL-37 stimulated calcium mobilization"},
      {"measurement": "FPR2 down-regulation on monocytes", "setting": "[14]", "result": "down regulated FPR2 and CXCR2"},
      {"measurement": "CXCR2 down-regulation on monocytes", "setting": "[15]", "result": "down regulated FPR2 and CXCR2"},
      {"measurement": "stimulation of migration of monocytes", "setting": "[5]; CXCL1 50 nM, WKYMVm 5 µM, ATP 50 µM, BzATP 50 µM, 90 min, 37°C", "result": "only LL-37 stimulated migration of monocytes"}
    ]}
  ]
}
